Hits are enriched below; roughly 1.5% of the tested compounds scored in any of these assays.
NR2E3 ag-1 – human photoreceptor-specific nuclear receptor agonism; CHO-S Gal4-NCOR/VP16-NR2E3 two-hybrid, luciferase; inhibition of corepressor binding, % at 3.98 µM; 360,000 tested, 0.35% active;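 active means inhibition above the mean of all tested compounds plus 3 SD, cut at about 70% in these data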;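 further: 0% = DMSO with NR2E3 transfected cells and 100% = cells lacking NR2E3 construct; higher means lower luciferase signal from less NR2E3 corepressor binding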
Target sequence (Q9Y5X4 whole entry, looked up, the tested form may be a part): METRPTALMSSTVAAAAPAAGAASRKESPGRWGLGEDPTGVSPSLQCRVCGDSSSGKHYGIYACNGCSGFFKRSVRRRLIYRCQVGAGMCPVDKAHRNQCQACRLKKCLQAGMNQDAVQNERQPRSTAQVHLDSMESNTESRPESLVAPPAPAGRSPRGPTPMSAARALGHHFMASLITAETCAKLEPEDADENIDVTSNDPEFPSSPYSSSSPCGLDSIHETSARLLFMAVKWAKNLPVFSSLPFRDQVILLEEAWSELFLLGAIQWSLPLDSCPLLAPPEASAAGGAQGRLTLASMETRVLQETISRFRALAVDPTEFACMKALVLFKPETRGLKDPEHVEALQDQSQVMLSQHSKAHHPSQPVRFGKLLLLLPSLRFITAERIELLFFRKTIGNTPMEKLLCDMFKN
NR2E3 ag-2 – activates human photoreceptor nuclear receptor NR2E3. 320,000 tested, 0.12% active. GST-NR2E3/biotin-RetCOR TR-FRET, 1536-well. AID 2300. Q9Y5X4. inhibition of corepressor binding, % at 4.78 µM;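 active means percent inhibition above the cutoff of mean plus 3 SD of all tested compounds, set per screening campaign, cut at about 20% in these data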;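 further: 0% = DMSO wells and 100% = biotin wells as full block of FRET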
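Material: NR2E3–RetCOR corepressor complex / Incubation: Compound–protein incubation for 5 h at 4 °C / Dosing: compound at 4.8 µM, single dose / Detection: time-resolved FRET / Benchmarks: high control biotin, low control 0.6% DMSO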
Rev-erbA mod – modulators of human Rev-erb alpha DNA binding; activity, % at 10 µM; P20393; Rev-erbα–FITC-DNA binding, fluorescence polarization, 90 min; 370,000 tested, 0.79% active; AID 1259318;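 active means activity above about 14%, limit read from the data; passing the limit was not always enough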;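 further: 0% = DMSO wells with 35 nM protein and 100% = DMSO wells with 750 nM protein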
PG9 Ab binder – PG9 antibody binding by small molecule; TR-FRET gp120-PG9 antibody binding; inhibition, % at 6.7 µM; 360,000 tested, 0.43% active; in the data active means inhibition above about 8.5%
NR1D1 mod conf – Rev-erb alpha (human) modulation, hit confirmation | AID 1259319 | shares compounds with Rev-erbA mod | activation, % at 25 µM | 3,000 tested, 61% active | Rev-erb alpha FITC-DNA binding, fluorescence polarization, 90 min;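 active means activation at or above a set limit, or at least 3 SD above the negative control mean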;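 further: 0% = 35 nM protein with DMSO and 100% = 750 nM protein high control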
RORg counter – RORgamma DNA-binding activity, dose-response counter-screen; shares compounds with Rev-erbA mod; purified RORgamma protein-FITC-DNA binding, fluorescence polarization; IC50, µM; 910 tested, 8% active; AID 1259320;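 active means Compounds whose fitted half-maximal concentration for disrupting protein-DNA binding is below 10 micromolar; the record names Rev-erb in its text, so the target is in doubt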
Numbers without * were called inactive; · = no result shown.

SMILES	NR2E3 ag-1	NR2E3 ag-2	Rev-erbA mod	PG9 Ab binder	NR1D1 mod conf	others
CC(C)C[C@H]1COc2cc(NCc3ccc(Cl)c(Cl)c3)ccc2S(=O)(=O)N1	·	·	17*	6	6
O=C(Cn1nnc2c(cnn2-c2ccccc2)c1=O)NCc1cccs1	-27	4	-6	-2	·
COc1ccc(-n2nc(C(=O)NCC(=O)Nc3cccc(Cl)c3)c3ccccc3c2=O)cc1	19	1	82*	1	39*	RORg counter=>40
Cc1ccc(Cn2nnc3c2-c2ccccc2S(=O)(=O)N(C(C)(C)C)C3)cc1	·	·	7	·	·
CCCc1cc(=O)oc2c3c(cc(OCC(=O)N4CCC(C(=O)O)CC4)c12)OC(C)(C)CC3	-23	·	-5	1	·
Cc1ccc(/C=N/NC(=O)C2(O)c3ccccc3-c3ccccc32)o1	-12	-4	-2	-3	·
COCCn1c(=NC(=O)c2ccco2)sc2cc(C(=O)OC)ccc21	16	1	42*	-2	38*	RORg counter=>40
N#Cc1c(-c2ccccc2F)cc(C2CC2)nc1SCC(=O)c1cccs1	-17	-2	40*	-5	28*
CC(=O)c1cc(NC(=O)c2cccc(C(F)(F)F)c2)c(=O)oc1/C=C/N(C)C	-2	-1	20*	-1	14
C=CCSc1nc(-c2ccccc2)c2cc(Cl)ccc2n1	1	1	5	0	·
O=C(O)C(O)[C@H](O)[C@H](O)[C@H](O)[C@H](O)CO (stereo not given in full)	·	·	8	·	·
Cc1[nH]ccc(=O)c1OCc1ccccc1	-4	6	-2	0	·
O=C(OC1CCOC1=O)c1cccc(S(=O)(=O)N2CCc3ccccc3C2)c1 (stereo not given)	19	1	-7	0	·
Cc1ccc2c(COC(=O)c3n[nH]c4ccccc34)cc(=O)oc2c1	-92	-6	17*	6	15
Fc1ccc(-c2cc(-c3nnc4sc(-c5ccco5)nn34)[nH]n2)cc1	·	·	8	·	·
O=C(C[n+]1ccc(/C=N/O)cc1)N1CCCCC1	6	-3	-4	0	·
COC(=O)C1CN(Cc2cn(CCOC(C)=O)nn2)CCS(=O)(=O)N1Cc1ccc(OC)cc1 (stereo not given)	·	·	-5	·	·
O=C(CCCCCNc1nc(=S)[nH]c2ccccc12)NCc1ccccc1Cl	·	0	49*	4	17
Cc1ccc(-c2noc(-c3cc4ccccc4oc3=O)n2)cc1	-38	2	33*	0	18*
CCCOc1ccc(/C(CC)=N/NC(=O)C2(C)CC2(Br)Br)cc1 (stereo not given)	-35	1	34*	-1	47*	RORg counter=>40
NC(=O)CSc1nnc(Cn2cnc3ccccc32)o1	-17	-2	-1	-1	·
COC(=O)[C@H](CC(C)C)N(Cc1cn(Cc2ccc(C)cc2)nn1)S(=O)(=O)c1ccccc1Br	·	·	-6	·	·
N#Cc1ccc(CSc2nc3sc4c(c3c(=O)n2-c2ccc(Br)cc2)CCCC4)cc1	·	·	23*	·	9
N=c1sccn1CC(=O)Nc1cccc(S(=O)(=O)N2CCCCCC2)c1	0	0	1	-2	·
CCOC(=O)c1c(-c2ccccc2)csc1NC(=O)/C(C#N)=C/c1ccc(O)c(OC)c1	-1	-2	26*	2	36*	RORg counter=>40
SMILES	NR2E3 ag-1	NR2E3 ag-2	Rev-erbA mod	PG9 Ab binder	NR1D1 mod conf	others
O=S(=O)(c1cccc2nsnc12)N1CCNCC1	-32	2	25*	-1	-5
COC(=O)c1ccc2nc(NC(=O)C3CCCCC3)sc2c1	-105	4	17*	-3	19*
C=CCN(CC#CCN(C)C(=O)c1cccn1C(=O)OC(C)(C)C)Cc1ccc(OC)cc1OC	·	·	3	·	·
COc1ccc(-c2cc(C(F)(F)F)n3ncc(C(=O)NCC4CCCO4)c3n2)cc1 (stereo not given)	4	·	47*	-1	22*
Cc1cccc(N(C)C(=O)C2CCCN2S(=O)(=O)c2cccc3nsnc23)c1 (stereo not given)	-10	-1	-2	1	·
COc1ccccc1NC(=O)c1sc2ncn(Cc3cccc(C)c3)c(=O)c2c1C	-8	5	55*	6	54*	RORg counter=1.1*
COc1ccc(OC)c(NC(=O)c2cc3oc4ccccc4c3cc2O)c1	2	2	41*	1	15
COc1ccc(NC(=O)CSc2nc(-c3ccc(C)cc3)cc(C(F)(F)F)c2C#N)cc1	-17	0	24*	1	41*	RORg counter=1.5*
CC(=O)c1cc(-c2ccccc2)n(CC(=O)NCc2ccc(Cl)cc2)c1C	·	·	24*	·	16*
COc1cc(OC)cc(-c2c(C#Cc3ccsc3)c3cc(-c4ccc5c(c4)OCO5)ccc3n2C)c1	-26	·	26*	-6	26*
O=C(Nc1ccc(F)cc1)OCc1cn(Cc2c(F)cccc2F)nn1	·	·	4	·	·
O=C(Cn1c(=S)[nH]c2ccccc2c1=O)N1CCN(c2ccccc2)CC1	4	4	40*	0	24*
O=C1CCCC(=O)C1C(=O)c1ccc(C(F)(F)F)cc1[N+](=O)[O-]	·	·	-8	·	·
CCc1noc(C)c1C(=O)Nc1ccc(F)c(F)c1	-6	-3	7	0	·
COc1ccc(-c2cc3c(=O)n(CC(=O)Nc4ccc(C(C)=O)cc4)ncn3n2)cc1	-20	0	34*	-2	41*	RORg counter=>40
O=C(NCc1ccccc1Cl)[C@H]1CCCN1C(=O)[C@H]1CCCN1C(=O)c1ccc(Cl)cc1	0	·	7	1	·
Cc1cc(Br)cc2c(C(=O)NCC3CCCO3)cc(-c3ccccc3)nc12 (stereo not given)	-21	4	8	3	·
CCOc1ccc(NC(=O)CNC(=O)c2nn(-c3ccc(OC)cc3)c(=O)c3ccccc23)cc1	6	5	32*	4	11
C[C@@H]1CN([C@@H](C)CO)S(=O)(=O)c2ccc(Br)cc2O[C@H]1CN(C)C(=O)c1ccccc1F	15	·	-5	-1	·
COC(=O)Cn1c(=NC(=O)CSCC(=O)Nc2cc(C)on2)sc2cc(C(=O)OC)ccc21	-6	0	5	-2	·
Cc1ccc(S(=O)(=O)N2CCOCC2)cc1NC(=O)c1cc(-c2ccccn2)nc2ccccc12	-16	3	-6	-1	·
O=c1c2ccc(F)cc2nc2sc(Nc3ccc4c(c3)CCC4)nn12	·	·	74*	·	2
CCC(Oc1ccccc1)C(=O)Nc1cc(C(F)(F)F)ccc1N1CCOCC1 (stereo not given)	28	9	16*	0	12
Cc1ccc(C(=O)N(Cc2ccco2)c2c(N)n(Cc3ccccc3)c(=O)[nH]c2=O)cc1	7	·	1	0	·
O=C(Nc1nc(-c2ccc3c(c2)Cc2ccccc2-3)cs1)c1ccccc1	-39	2	50*	-3	14
O=c1c([N+](=O)[O-])c(Cl)c2ccccc2n1Cc1ccccc1	·	·	-1	·	·
CC1CCCC(NC(=O)CSC2=Nc3ccccc3C3CC=NN23)C1C (stereo not given)	-14	5	17*	-1	0

Screening data from PubChem BioAssay.
